In ChEMBL document CHEMBL4014329, “Selective Inhibition of Escherichia coli RNA and DNA Topoisomerase I by Hoechst 33258 Derived Mono- and Bisbenzimidazoles” (J Med Chem, 2017):
Converted amounts (≈) assume the structure as drawn. The source made the active and inactive calls. No cut-off for these calls is given here.

Experiments:
[1] = Binding affinity to dA60.dT60 B-DNA duplex (unknown origin) assessed as induction of biphasic transition at <5 uM by UV-vis spectrophotometric analysis
[2] = system: Staphylococcus aureus; assay: Antibacterial activity against methicillin-resistant Staphylococcus aureus 33591 after 24 hrs by microbroth dilution method; type: functional; details: Staphylococcus aureus, 33591, 24 h
Method in brief: (§1)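 Mueller-Hinton broth cultures grown at 37 °C with shaking to log phase, pelleted, resuspended in 0.85% saline to OD625 0.1. Broth microdilution per CLSI guidelines, final inoculum 5 × 10^5 CFU/mL, in triplicate, 24 h at 37 °C. Growth read as OD625. MIC is the lowest concentration giving complete growth inhibition versus untreated controls.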

[3] = system: Escherichia coli; assay: Antibacterial activity against Escherichia coli ATCC 25922 after 24 hrs by microbroth dilution method; type: functional; details: ATCC 25922, 24 h
Method in brief: (§2)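 Microbroth dilution per CLSI guidelines. Organisms grown in Mueller−Hinton broth at 37 °C with shaking to log phase, pelleted, resuspended in 0.85% saline to OD625 0.1. Final inoculum 5 × 10^5 CFU/mL; triplicate; 24 h at 37 °C. OD625 read; MIC = lowest concentration completely inhibiting growth versus untreated controls.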

[4] = molecular target: T1, DNA topoisomerase 1 (Homo sapiens, UniProt P11387); assay: Inhibition of human DNA topoisomerase 1 using plasmid pBAD-GFPuv as substrate after 30 mins by agarose gel electrophoresis
T1 sequence (P11387 whole entry): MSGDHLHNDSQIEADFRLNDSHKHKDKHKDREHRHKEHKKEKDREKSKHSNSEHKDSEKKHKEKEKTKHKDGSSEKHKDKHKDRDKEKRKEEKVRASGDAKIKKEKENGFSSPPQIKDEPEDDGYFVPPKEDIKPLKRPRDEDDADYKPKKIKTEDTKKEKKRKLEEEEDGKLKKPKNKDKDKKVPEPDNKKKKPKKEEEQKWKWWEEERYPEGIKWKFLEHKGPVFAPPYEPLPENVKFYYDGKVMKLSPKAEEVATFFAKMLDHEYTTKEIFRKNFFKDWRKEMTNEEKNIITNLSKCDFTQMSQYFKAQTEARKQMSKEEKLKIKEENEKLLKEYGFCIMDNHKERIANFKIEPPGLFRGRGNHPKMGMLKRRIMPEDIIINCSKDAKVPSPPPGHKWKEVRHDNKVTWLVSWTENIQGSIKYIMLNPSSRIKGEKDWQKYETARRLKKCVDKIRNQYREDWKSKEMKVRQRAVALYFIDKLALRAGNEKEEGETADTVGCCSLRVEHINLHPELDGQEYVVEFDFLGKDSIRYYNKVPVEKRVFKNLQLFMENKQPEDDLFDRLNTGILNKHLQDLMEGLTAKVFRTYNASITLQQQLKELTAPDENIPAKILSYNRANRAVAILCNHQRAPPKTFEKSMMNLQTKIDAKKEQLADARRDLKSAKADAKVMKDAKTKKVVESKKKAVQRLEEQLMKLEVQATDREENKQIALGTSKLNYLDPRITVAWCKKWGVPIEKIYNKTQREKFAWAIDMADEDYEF

[5] = system: Staphylococcus epidermidis; assay: Antibacterial activity against Staphylococcus epidermidis ATCC 12384 after 24 hrs by microbroth dilution method; type: functional; details: ATCC 12384, 24 h; method in brief: as §2
[6] = system: Enterobacter cloacae; assay: Antibacterial activity against Enterobacter cloacae ATCC 13047 after 24 hrs by microbroth dilution method; type: functional; details: ATCC 13047, 24 h; method in brief: as §2
[7] = system: Shigella flexneri; assay: Antibacterial activity against Shigella flexneri 2457NR517 after 24 hrs by microbroth dilution method; type: functional; details: 2457NR517, 24 h; method in brief: as §1
[8] = system: Acinetobacter baumannii; assay: Antibacterial activity against Acinetobacter baumannii ATCC 19606 after 24 hrs by microbroth dilution method; type: functional; details: ATCC 19606 = CIP 70.34 = JCM 6841, 24 h; method in brief: as §2
[9] = system: Citrobacter freundii; assay: Antibacterial activity against Citrobacter freundii 4747CFAA after 24 hrs by microbroth dilution method; type: functional; method in brief: as §2
[10] = system: Enterococcus faecalis; assay: Antibacterial activity against Enterococcus faecalis ATCC 29212 after 24 hrs by microbroth dilution method; type: functional; details: ATCC 29212, 24 h; method in brief: as §2
[11] = Inhibition of Escherichia coli DNA topoisomerase 1 using plasmid pBAD-GFPuv as substrate after 15 mins by agarose gel electrophoresis
Method in brief: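 E. coli topoisomerase I at 6 nM relaxing 150 ng supercoiled pBAD-GFPuv. 15 min at 37 °C, phenol-stopped, 1% agarose gel, ethidium stain. IC50 is the concentration leaving 50% DNA supercoiled; three independent determinations.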

[12] = system: Escherichia coli; assay: Inhibition of Escherichia coli DNA gyrase using relaxed plasmid pBAD-GFPuv as substrate after 30 mins by agarose gel electrophoresis
[13] = system: Escherichia coli; assay: Antibacterial activity against Escherichia coli K-12 after 24 hrs by microbroth dilution method; type: functional; details: K-12, 24 h; method in brief: as §2
[14] = system: Pseudomonas aeruginosa; assay: Antibacterial activity against Pseudomonas aeruginosa ATCC 27853 after 24 hrs by microbroth dilution method; type: functional; details: ATCC 27853, 24 h; method in brief: as §2
[15] = system: Staphylococcus aureus; assay: Antibacterial activity against methicillin-resistant Staphylococcus aureus A960649 after 24 hrs by microbroth dilution method; type: functional; details: A960649, 24 h; method in brief: as §1
[16] = system: Staphylococcus aureus; assay: Antibacterial activity against Staphylococcus aureus ATCC 33591 after 24 hrs by microbroth dilution method; type: functional; details: ATCC 33591, 24 h; method in brief: as §2
[17] = system: Staphylococcus aureus; assay: Antibacterial activity against Staphylococcus aureus ATCC 29213 after 24 hrs by microbroth dilution method; type: functional; details: ATCC 29213, 24 h; method in brief: as §2
[18] = system: DU-145; assay: Cytotoxicity against human DU145 cells after 48 hrs by SRB assay; type: cell-based; details: for IC50: Homo sapiens, DU-145, 48 h
Method in brief: (§3)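 Cells cultured per ATCC protocols, seeded and grown 24 h (37 °C, 5% CO2), then treated in triplicate at final 20, 10, 5, 2.5, 1.25, 0.625 and 0.0625 μM for 48 h. Fixed with cold TCA (16% final, 4 °C, 1 h), stained with SRB in 1% acetic acid, dye solubilized in 10 mM Tris base, A560 read. IC50 derived; study in duplicate.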

[19] = Binding affinity to dA60.dT60 B-DNA duplex (unknown origin) assessed as change in melting temperature at 10 uM by UV-vis spectrophotometric analysis
Method in brief: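 UV melting of dA60·dT60 at 1 μM/duplex with compound at 10 μM. Buffer 10 mM sodium cacodylate, 0.1 mM EDTA, 100 mM NaCl, pH 7.0; duplex pre-annealed from 95 °C. Compound stocks in DMSO diluted into buffer. Heating at 0.2 °C/min, monitored at 260 nm, points every 1.0 °C; Tm taken from derivatives.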

[20] = system: Enterococcus faecium; assay: Antibacterial activity against Enterococcus faecium BM4105RF after 24 hrs by microbroth dilution method; type: functional; method in brief: as §1
[21] = system: Escherichia coli; assay: Inhibition of Escherichia coli RNA topoisomerase-1 using circular RNA as substrate 10 uM after 1.5 hrs by SDS-PAGE analysis
Method in brief: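 10 nM E. coli topoisomerase I premixed with reaction buffer and inhibitor diluted in DMSO, then circular RNA substrate added; 1.5 h incubation. Stopped with proteinase K/SDS/EDTA buffer. Trefoil RNA knot product separated from circular substrate on 15% TBE−urea gels and detected by phosphorimaging. DMSO-only control included.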

[22] = system: Klebsiella pneumoniae; assay: Antibacterial activity against Klebsiella pneumoniae NR15410 after 24 hrs by microbroth dilution method; type: functional; details: NR15410, 24 h; method in brief: as §2
[23] = Cytotoxicity against human PCS-201-010 cells after 48 hrs by SRB assay; type: cell-based; details: PCS-201-010, 48 h; method in brief: as §3
[24] = system: Escherichia coli; assay: Inhibition of Escherichia coli RNA topoisomerase 1 using circular RNA as substrate up to 80 uM after 1.5 hrs by SDS-PAGE analysis
Method in brief: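 E. coli topoisomerase I (10 nM) premixed in reaction buffer with inhibitor diluted in DMSO, then circular RNA substrate added; 1.5 h. DMSO-only control included. Final inhibitor 2.5 to 80 μM. Stopped with proteinase K/SDS/EDTA. Trefoil RNA knot product resolved from substrate on 15% TBE-urea gels and detected by autoradiography.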

[25] = Inhibition of human DNA topoisomerase 2 using plasmid pBAD-GFPuv as substrate after 30 mins by agarose gel electrophoresis
Method in brief: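 Compound at 5–50 μM final, 30 min at 37 °C. Phenol extraction, 1% agarose electrophoresis, ethidium stain. IC50 = concentration at which 50% of DNA remains (−) supercoiled.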

Structure (SMILES)	Activity [1]	MIC [2]	MIC [3]	IC50 [4]	MIC [5]	MIC [6]	MIC [7]	MIC [8]	MIC [9]	MIC [10]	IC50 [11]	MIC [13]	MIC [14]	MIC [15]	MIC [16]	MIC [17]	IC50 [18]	MIC [20]	inhibition [21]	MIC [22]	also measured
C#CCOCCCCCCCCCCCCOc1ccc(-c2nc3ccc(-c4nc5ccc(N6CCN(C)CC6)cc5[nH]4)cc3[nH]2)cc1	Active	> 32 µg/mL	16 µg/mL (≈ 24.7 µM)	> 50 µM	> 32 µg/mL	> 32 µg/mL	> 32 µg/mL	> 32 µg/mL	> 32 µg/mL	16 to 32 µg/mL (≈ 24.7 to 49.5 µM)	4 µM	16 µg/mL (≈ 24.7 µM)	16 µg/mL (≈ 24.7 µM)	> 32 µg/mL	16 to 32 µg/mL (≈ 24.7 to 49.5 µM)	16 to 32 µg/mL (≈ 24.7 to 49.5 µM)	> 10 µM	≥ 32 µg/mL	Active	> 32 µg/mL	inhibition [12]: inactive; ΔTm [19]: 1.2 °C; IC50 [23]: > 10 µM
C#CCCCCCCCCCOc1ccc(-c2nc3ccc(-c4nc5ccc(N6CCN(C)CC6)cc5[nH]4)cc3[nH]2)cc1		> 32 µg/mL	16 µg/mL (≈ 27.8 µM)		> 32 µg/mL	> 32 µg/mL	> 32 µg/mL	> 32 µg/mL	> 32 µg/mL				16 µg/mL (≈ 27.8 µM)	> 32 µg/mL			> 10 µM	> 32 µg/mL	Active	> 32 µg/mL	inhibition [12]: inactive
CCOc1ccc(-c2nc3cc(-c4nc5cc(N6CCN(C)CC6)ccc5[nH]4)ccc3[nH]2)cc1		1 µg/mL (≈ 2.21 µM)	16 µg/mL (≈ 35.4 µM)		1 µg/mL (≈ 2.21 µM)	4 µg/mL (≈ 8.84 µM)	1 to 2 µg/mL (≈ 2.21 to 4.42 µM)	8 µg/mL (≈ 17.7 µM)		16 to 32 µg/mL (≈ 35.4 to 70.7 µM)		16 µg/mL (≈ 35.4 µM)	16 µg/mL (≈ 35.4 µM)	0.5 µg/mL (≈ 1.1 µM)	2 to 4 µg/mL (≈ 4.42 to 8.84 µM)	2 to 4 µg/mL (≈ 4.42 to 8.84 µM)		0.3 µg/mL (≈ 0.663 µM)			inhibition [24]: inactive
C#CCOCCCCCCCCOc1ccc(-c2nc3ccc(-c4nc5ccc(N6CCN(C)CC6)cc5[nH]4)cc3[nH]2)cc1	Active	> 32 µg/mL	16 to 32 µg/mL (≈ 27.1 to 54.2 µM)	> 50 µM	> 32 µg/mL	> 32 µg/mL	> 38 µg/mL	> 32 µg/mL	> 32 µg/mL	16 to 32 µg/mL (≈ 27.1 to 54.2 µM)	2.8 µM	2 to 4 µg/mL (≈ 3.39 to 6.77 µM)	16 to 32 µg/mL (≈ 27.1 to 54.2 µM)	> 32 µg/mL	16 to 32 µg/mL (≈ 27.1 to 54.2 µM)	> 32 µg/mL		> 32 µg/mL	Active	> 32 µg/mL	Activity ([18]; human, du-145, 48 h): Toxic; ΔTm [19]: 13.1 °C
CCOc1ccc2nc3cc(N)ccc3c(N)c2c1																					inhibition [24]: inactive
C#CCOCCCCCCCCCCOc1ccc(-c2nc3ccc(-c4nc5ccc(N6CCN(C)CC6)cc5[nH]4)cc3[nH]2)cc1	Active	> 32 µg/mL	> 32 µg/mL	> 50 µM	> 32 µg/mL	> 32 µg/mL	> 32 µg/mL	> 32 µg/mL	> 32 µg/mL	16 to 32 µg/mL (≈ 25.9 to 51.7 µM)	12.2 µM	2 to 4 µg/mL (≈ 3.23 to 6.46 µM)	16 to 32 µg/mL (≈ 25.9 to 51.7 µM)	> 32 µg/mL	> 32 µg/mL	> 32 µg/mL	> 10 µM	> 32 µg/mL	Active	> 32 µg/mL	ΔTm [19]: 5.6 °C; IC50 [25]: > 50 µM
